Source: PubChem
CHO parental Ca = ATP-evoked calcium signal inhibitors, parental CHO, primary screen, counter-screen for OX1R antagonist project, cell-based, fluorescence, Fluo-8 calcium dye; actives 0.63% (n = 330,000); AID 463079, 2010; parental CHO-K1, ATP-induced calcium, Fluo-8 fluorescence; inhibition, % at 5.6 µM;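 active means inhibition above that plate's mean sample inhibition plus 3 SD, cut at about 26% in these data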
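Test system: parental CHO cells; detection: calcium-sensitive Fluo-8 fluorescence; evaluation: percent inhibition of calcium signal; also added: ATP as calcium-mobilizing challenge; repeats: one well per compound; control set: ATP-challenged DMSO wells low, unchallenged DMSO wells high; compound: single nominal dose of 5.6 µM per compound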
GalR3 antagonist = GalR3 antagonists in HEK293 cells, primary screen, cell-based, fluorescence readout. AID 651719, 2012. actives 0.44% (n = 360,000). inhibition, % at 3 µM. HEK293 GalR3-CNG cAMP membrane potential fluorescence; galR3 body fused to GalR1 C-terminus;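 active means inhibition above the screen-wide average plus 3 SD, cut at about 13% in these data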;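 further: forskolin and galanin both at EC90 stimulate the cells; cAMP rise reported by CNG channel membrane potential dye signal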
Target sequence (O60755 1-299 limits assumed): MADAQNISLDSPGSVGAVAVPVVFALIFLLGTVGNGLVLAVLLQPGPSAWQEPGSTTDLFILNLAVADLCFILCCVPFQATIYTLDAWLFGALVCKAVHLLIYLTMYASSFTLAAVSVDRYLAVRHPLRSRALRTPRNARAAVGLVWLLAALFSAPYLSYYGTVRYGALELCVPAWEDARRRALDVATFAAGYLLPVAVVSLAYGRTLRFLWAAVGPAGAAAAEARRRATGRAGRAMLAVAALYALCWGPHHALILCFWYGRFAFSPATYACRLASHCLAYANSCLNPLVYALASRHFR
OX1R antag-1 = antagonists of human orexin 1 receptor (OX1R) | Orexin/Hypocretin receptor type 1 (Homo sapiens), O43613 | actives 1.8% (n = 330,000) | inhibition, % at 6.6 µM | OX1R-expressing cells, FRET antagonist read-out; in the data active means inhibition mostly above about 38%, no sharp cut-off; inactive means mostly below about 40%
OX1R antag-2 = OX1R (HCRTR1) antagonists, primary screen, fluorescence, CHO/OX1R cells, Fluo-8 calcium, orexin A; Orexin/Hypocretin receptor type 1 (Homo sapiens), O43613; Fluo-8 calcium fluorescence; inhibition, % at 5 µM; actives 0.43% (n = 330,000);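 active means inhibition above its plate's threshold, mean inhibition of all tested compounds on the plate plus 3 SD, cut at about 37% in these data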
GPR7 antagonist = GPR7 receptor antagonists, primary screen, cell-based, fluorescence, single concentration; Neuropeptides B/W receptor type 1 (Homo sapiens), P48145; GPR7-expressing cells, fluorescence antagonist assay; inhibition, % at 4.4 µM; actives 1.1% (n = 290,000); AID 1861, 2009; in the data active means inhibition above about 16%, passing the limit was not always enough;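 further: cells stimulated with the agonist NPW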
Target sequence (P48145 whole entry, looked up): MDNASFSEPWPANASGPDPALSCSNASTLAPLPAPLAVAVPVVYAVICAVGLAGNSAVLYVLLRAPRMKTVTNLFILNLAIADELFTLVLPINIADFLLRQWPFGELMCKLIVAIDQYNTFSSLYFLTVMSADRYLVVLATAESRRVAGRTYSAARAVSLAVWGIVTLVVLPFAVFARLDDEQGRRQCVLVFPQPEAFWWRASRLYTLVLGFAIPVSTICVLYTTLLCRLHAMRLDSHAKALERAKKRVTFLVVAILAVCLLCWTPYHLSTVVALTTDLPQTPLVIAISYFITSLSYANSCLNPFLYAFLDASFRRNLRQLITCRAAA
GPR7 antag conf = GPR7 receptor antagonists, confirmation, cell-based, fluorescence, single concentration. GPR7-expressing cells, calcium fluorescence antagonist mode. AID 1952, 2009. actives 52% (n = 2,400). shares compounds with GPR7 antagonist. inhibition, % at 4.4 µM; in the data active means inhibition above about 24%;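 further: stimulated with the GPR7 agonist NPW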
MCHR1 antagonist = MCHR1 antagonists in cells, counter-screen for GPR7 antagonist project, cell-based, fluorescence, human; shares compounds with GPR7 antagonist; MCHR1-expressing cells, fluorescence antagonist assay; inhibition, % at 4.4 µM; actives 62% (n = 2,400); in the data active means inhibition above about 22%
A number is an active result; – = inactive; · = no result shown. Rows were chosen to be rich in hits. Some 3.1% of all compounds tested hit in one or more screens of this group.

SMILES	CHO parental Ca	GalR3 antagonist	OX1R antag-1	OX1R antag-2	GPR7 antagonist	GPR7 antag conf	MCHR1 antagonist
COCCNC(=O)c1cccc2c(-c3ccnn3C)coc12	·	–	·	·	·	·	·
COc1ccc(C(=O)NCCn2ccc3ccccc32)cc1OC	–	·	–	–	–	·	·
Cc1[nH]c(SCC(=O)Nc2cc(S(C)(=O)=O)ccc2Cl)nc1Cc1ccccc1	–	–	–	–	·	·	·
CCOc1ccc(-c2nnc3sc(-c4ccccc4OC)nn23)cc1	·	–	·	·	–	·	·
COc1ccc(-c2csc(NC(=O)CCNC(=O)c3ccco3)n2)cc1	·	–	·	·	·	·	·
Clc1ccc(CN=C(Nc2ccccc2)NC2CCCCC2)cc1	–	–	–	–	40	57	45
c1ccc(-c2nc3ccccc3o2)nc1	–	–	–	–	–	·	·
O=C(CCNC(=O)c1ccccc1)Nc1ccc(Cl)c(S(=O)(=O)N2CCCCC2)c1	–	–	–	–	·	·	·
Cc1c(C(=O)N2CCC2)oc2ccc(Cl)cc12	–	–	–	–	·	·	·
Cc1ccccc1NC(=O)C1CCCN1S(=O)(=O)c1ccc2c(c1)n(C)c(=O)c(=O)n2C (centres undefined)	–	–	–	–	–	·	·
CC1(C)CSC(=NCc2ccccc2)N1C(=O)c1cccc([N+](=O)[O-])c1	–	–	–	–	71	75	82
COc1ccc(-c2csc(C3=C(O)CN(CCCN4CCCC4=O)C3=N)n2)cc1OC	–	–	–	–	–	·	·
CC(=O)N1CCN(CC(=O)Nc2ccc3c(c2)CCC3)CC1	–	–	–	–	23	–	–
O=c1[nH]nc(-c2ccc([N+](=O)[O-])o2)c(=O)[nH]1	·	–	·	·	·	·	·
Cc1cc(C)cc(NS(=O)(=O)c2ccc3[nH]cc(C(=O)N4CCc5ccccc54)c(=O)c3c2)c1	–	–	–	–	–	·	·
O=C(CNC(=O)c1ccc(Br)cc1)NCC(=O)OCC(=O)c1ccc(F)cc1	·	–	·	·	–	·	·
CN1CCC(N(C)CC(=O)Nc2cccc(Oc3ccccc3)c2)CC1	–	–	–	–	27	–	–
Cn1cccc1/C=C(/C#N)c1ccc(F)cc1	–	–	–	–	26	–	–
COc1cccc(-c2cc(NC(C)=O)c3ncc(-c4ccc(OC)c(OC)c4)n3c2)c1	·	–	·	·	·	·	·
Cc1nc2ccccc2c(=O)n1C1CCCCCC1	–	–	–	–	–	·	·
COc1ccccc1-c1cc(C(F)(F)F)nc(S(=O)(=O)CCCC(=O)Nc2cc(C)on2)n1	–	–	–	–	–	·	·
O=C(Nc1ccc(Cl)cc1)c1ccc(OCC2CCCO2)cc1 (centres undefined)	–	–	–	–	–	·	·
CN(CCOc1ccc(Cl)cc1)CC(=O)Nc1ccc(OC(F)F)cc1	–	–	–	–	39	–	–
COc1ccccc1-n1c(=O)oc2ccc(Cl)cc2c1=O	–	–	–	–	28	–	–
O=C(Cc1n[nH]c(=O)c2ccccc12)N1CCN(c2ccc(F)cc2)CC1	–	–	–	–	22	–	–
SMILES	CHO parental Ca	GalR3 antagonist	OX1R antag-1	OX1R antag-2	GPR7 antagonist	GPR7 antag conf	MCHR1 antagonist
O=C(Nc1ccc(OC(F)(F)F)cc1)Nc1cccnc1	–	–	–	–	21.8	–	29.8
Cc1cc(CN(C)Cc2ccc(OCC(O)CN(C)Cc3ccccc3)cc2)on1 (centres undefined)	–	–	–	–	–	·	·
O=C(COc1ccc(F)cc1)N1CCc2ccccc2C1	–	–	–	–	28	–	–
Nc1ncc(Br)cc1S(=O)(=O)N1CCCCCC1	–	–	–	–	–	·	·
COc1ccc(Cc2c(-c3ccc(C)cc3)nc3ccc(Cl)cn23)c(C)c1	·	–	·	·	·	·	·
O=c1[nH]c(=S)[nH]c2c1CN(Cc1ccc(F)cc1)CC2	–	–	–	–	30	–	–
CCc1ccccc1NC(=O)C1CCCN(c2ncnc3onc(-c4ccc(F)cc4)c23)C1 (centres undefined)	–	–	–	–	29	–	22
c1ccc2c(-c3[nH]ncc3CNCCCn3ncc4ccccc43)cccc2c1	–	–	–	–	22	27	52
CN(CCOc1ccccc1)C(=S)Nc1ccc(OC(F)F)cc1	–	–	–	–	31	–	32
CCOC(=O)C1CCCN(C(=O)c2cnn3c(C(F)(F)F)cc(-c4ccccc4)nc23)C1 (centres undefined)	–	–	–	–	25	–	–
CN1C(C(=O)N2CCc3ccccc3C2)=CC(c2ccc(F)cc2)=NS1(=O)=O	–	–	–	–	30	–	25
COC(=O)c1ccc(NC(=O)C(=O)N2CCN(C(=S)NCCc3ccccc3)CC2)cc1	–	–	–	–	22	–	–
Cc1ccccc1CN1CCc2c(OCC(=O)N3CCCc4ccccc43)cccc2C1=O	–	–	–	–	22	31	60
CCOc1ccc(Nc2cc3n(c(=O)n2)CCc2cc(OC)c(OC)cc2-3)cc1	–	–	–	–	–	·	·
CC(N=Cc1cc([N+](=O)[O-])ccc1O)c1ccccc1 (centres undefined)	–	–	–	–	–	·	·
O=C(NC1CCCCCCC1)C1c2ccccc2C(=O)N1Cc1cccs1 (centres undefined)	–	–	–	–	27.1	32.4	–
O=C(NC1CCCCC1)c1ccc(Br)o1	–	–	–	–	–	·	·
CCc1ccc(N(CC(=O)NC2CCCC2)C(=O)CCC(=O)Nc2cc(C)on2)cc1	–	–	–	–	–	·	·
CC1(C)Cc2c(C#N)c(N)n(-c3ccccc3)c(=S)c2CO1	–	–	–	–	91.8	–	–
Cc1sc2nc[nH]c(=S)c2c1-c1ccccc1	–	–	–	–	27.4	–	–
CNC(=O)COc1coc(CN2CCN(C(=O)c3ccco3)CC2)cc1=O	–	–	–	–	·	·	·
